Some results are limits rather than exact numbers.

Data set [1] relates to Staphylococcus aureus. In words: Antibacterial activity against methicillin-resistant Staphylococcus aureus ATCC 43300 assessed as reduction in microbial growth after 18 hrs by resazurin dye based assay. In kind it is functional. The method in brief:
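Overnight culture at 37 °C, diluted 40-fold in MHB and grown 1.5-2 h to mid-log. Inoculum 5 × 10^5 CFU/mL. Two-fold serial dilutions, final 0.008-32 µg/mL, in duplicate. […] Vancomycin served as the Gram-positive standard.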
Background: Alamar Blue is a resazurin reagent that responds to reducing activity.

Data set [2] deals with Pseudomonas aeruginosa. In words: Antibacterial activity against Pseudomonas aeruginosa ATCC 27853 assessed as reduction in microbial growth after 18 hrs by resazurin dye based assay. In kind it is functional. The procedure, abridged:
(§1)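 Bacteria grown overnight at 37 °C in LB, NB or MHB, diluted 40-fold into MHB and grown 1.5-2 h to mid-log phase. Inoculum 5 × 10^5 CFU/mL (final), 2-fold serial dilutions, final range 0.008-32 µg/mL, in duplicate. […] Colistin as positive control, Z'-factor >0.4 for plate QC.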

In data set [3] the test system is Escherichia coli. In words: Antibacterial activity against Escherichia coli ATCC 25922 assessed as reduction in microbial growth after 18 hrs by resazurin dye based assay. In kind it is functional. The procedure, abridged:
as §1

For data set [4], the system named is Klebsiella pneumoniae. In words: Antibacterial activity against Klebsiella pneumoniae ATCC 700603 assessed as reduction in microbial growth after 18 hrs by resazurin dye based assay. The class given is functional. The procedure, abridged:
as §1

In data set [5] the test system is Acinetobacter baumannii. The data set is described as follows: Antibacterial activity against Acinetobacter baumannii ATCC 19606 assessed as reduction in microbial growth after 18 hrs by resazurin dye based assay. The class given is functional. The following applies: ATCC 19606 = CIP 70.34 = JCM 6841. The method in brief: as §1
For data set [6], the system named is Cryptococcus neoformans. In words: Antifungal activity against Cryptococcus neoformans ATCC 208821 assessed as reduction in microbial growth after 36 hrs by resazurin dye based assay. The class given is functional. The method in brief:
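Yeast grown 3 days on YPD agar at 30 °C and diluted in YNB broth to 2.5 × 10^3 CFU/mL. Compounds at 0.008-32 µg/mL final, 2-fold dilutions, in duplicate. After 36 h at 35 °C without shaking, resazurin added at 0.006% final for a further 3 h; MIC read as absorbance at OD570-600. Fluconazole as positive control.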

The test system of data set [7] is Pseudomonas aeruginosa. The data set is described as follows: Potentiation of doxycycline-induced antibacterial activity against Pseudomonas aeruginosa ATCC 27853 assessed as complete reduction in visible microbial growth after 18 hrs in presence of 4.5 uM doxycycline by two fold serial dilution method. In kind it is functional. The procedure, abridged:
(§2)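 Adjuvant test by broth dilution: inoculum 5 × 10^5 CFU in 200 µL MHB. Two-fold serial dilutions of each derivative were given with doxycycline fixed at 2 µg/mL. After 18 h at 37 °C, the value recorded was the lowest adjuvant concentration giving complete absence of visible growth. Three independent repeats.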

A short description of data set [8]: Hemolytic activity in rat RBC incubated for 1 hr by Neubauer haemocytometric analysis. In kind it is ADME, cell-based, Erythrocyte. The following applies: red blood cells (erythrocytes).
Data set [9] has as its system L6. In words: Cytotoxicity against rat L6 cells assessed as reduction in cell viability at 0.123 to 90 ug/ml measured after 72 hrs by Alamar blue based inverted microscopy analysis. As to conditions: l6, 72 h, dose 0.123-90 µg/ml. The method in brief:
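Rat skeletal myoblast L6 cells, 4 × 10^4 per well, in RPMI 1640 with L-glutamine and 10% FBS. Seven 3-fold dilutions were tested, 90 to 0.123 µg/mL, for 72 h. Alamar Blue added for 2 h, and fluorescence read at ex 536/em 588 nm. Podophyllotoxin served as reference drug.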

Data set [10] has as its system HEK293. In words: Cytotoxicity against human HEK293 cells assessed as reduction in cell viability measured after 20 hrs by resazurin based Neubauer haemocytometric analysis. As to conditions: hek293, 20 h. The method in brief:
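HEK293 cells plated at 5,000 cells/well in DMEM with 10% FBS onto pre-dispensed compound and incubated 20 h at 37 °C, 5% CO2. Resazurin then added at 100 µM final for 3 h; fluorescence read at ex 560/em 590. Signal normalized to 74 µg/mL tamoxifen (0%) and untreated growth (100%). CC50 obtained from dose-response fit.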

Data set [11] has as its system Candida albicans. In words: Antifungal activity against Candida albicans ATCC 90028 assessed as reduction in microbial growth after 36 hrs by absorbance at OD530. The following applies: ATCC 90028, 36 h.
For data set [12], the system named is Escherichia coli. In words: Potentiation of doxycycline-induced antibacterial activity against Escherichia coli ATCC 25922 assessed as complete reduction in visible microbial growth after 18 hrs in presence of 4.5 uM doxycycline by two fold serial dilution method. The class given is functional. The method in brief: as §2
Data set [13] concerns Klebsiella pneumoniae. The data set is described as follows: Potentiation of doxycycline-induced antibacterial activity against Klebsiella pneumoniae ATCC 700603 assessed as complete reduction in visible microbial growth after 18 hrs in presence of 4.5 uM doxycycline by two fold serial dilution method. In kind it is functional.
For data set [14], the system named is Acinetobacter baumannii. The data set is described as follows: Potentiation of doxycycline-induced antibacterial activity against Acinetobacter baumannii AYE assessed as complete reduction in visible microbial growth after 18 hrs in presence of 4.5 uM doxycycline by two fold serial dilution method. The class given is functional. The method in brief:
as §2

The subject of data set [15] is Erythrocyte. The data set is described as follows: Hemolytic activity in human Erythrocyte incubated for 1 hr by Neubauer haemocytometric analysis. The class given is ADME, cell-based. The method in brief: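 Human whole blood washed three times in 0.9% NaCl and resuspended at 0.5 × 10^8 cells/mL (haemocytometer count). Cells added to compound plates, shaken 10 min, then incubated 1 h at 37 °C. After centrifugation at 1,000g for 10 min, supernatant absorbance read at OD405. HC10/HC50 obtained by sigmoidal fit against log concentration.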

The term MIC denotes the lowest concentration found to suppress growth. Usually HC50 stands for the concentration giving 50% haemolysis. A low value points to more damage to red cells. `O=C(CCC(=O)Nc1cccc2cccnc12)NCCCNCCCCCCCCCCNCCCNC(=O)CCC(=O)Nc1cccc2cccnc12.O=C(O)C(F)(F)F.O=C(O)C(F)(F)F`: the minimal inhibitory concentration (MIC) in [1] is 33.1 µM; in data set [2] it was above 33.1 µM; in [3], above 33.1 µM; in data set [4], above 33.1 µM; in data set [5] it was above 33.1 µM; in data set [6], above 33.1 µM. For the same compound, the MIC is 100 µM in data set [7] and above 33.1 µM in [11]. In data set [8], the HC50 at 1 h amounted to 30.5 µM. The Activity entry in [9] and in data set [10] was “Non-Toxic” each time.
On to `COc1cc(NC(C)CCCNC(=O)CCC(=O)NCCCNCCCCNCCCNC(=O)CCC(=O)NCCCC(C)Nc2cc(OC)cc3cccnc23)c2ncccc2c1.O=C(O)C(F)(F)F.O=C(O)C(F)(F)F` (stereo not drawn), for which the MIC was above 33.4 µM in data set [1]; above 33.4 µM in data set [2]; above 33.4 µM in data set [3]; above 33.4 µM in data set [4]; above 33.4 µM in [5]; 33.4 µM in data set [6]. Also, the minimal inhibitory concentration (MIC) in data set [7] is 6.25 µM; in data set [12], 50 µM; in data set [13] it was above 200 µM; in data set [14], above 200 µM; in [11], above 33.4 µM. Further, the Activity result in data set [15], in [9] and in [10] was “Non-Toxic” each time.
Regarding `O=C(CCC(=O)Nc1ccc2ncccc2c1)NCCCNCCCCNCCCNC(=O)CCC(=O)Nc1ccc2ncccc2c1`, the MIC in [1], in [2], in data set [3], in data set [4], in data set [5] and in data set [6] was above 36.2 µM in each case. In addition, the minimum inhibitory concentration (MIC) was 566 µM in [7] and above 36.2 µM in data set [11].
